≈ marks a conversion by molar mass, not a printed value. Calls of active or inactive are those of the source. The rule behind the calls is not given here.

In ChEMBL document CHEMBL1155099, “Natural products in parallel synthesis: triazole libraries of nonactic acid” (2008) one finds Activity and MIC data, which are given here for 16 compounds.

For assay [1], the system named is Candida albicans. Description: Antifungal activity against Candida albicans at 1 mM by almar blue dye reduction assay. Type of assay: functional, organism-based. The essentials: (§1)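 Single-point primary screen at 1 mM using Alamar Blue dye reduction as the growth read-out.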
The test system of assay [2] is Bacillus anthracis. Description: Antibacterial activity against Bacillus anthracis by almar blue dye reduction assay. Type of assay: functional.
Assay [3] relates to Staphylococcus aureus. Description: Antibacterial activity against Staphylococcus aureus at 1 mM by almar blue dye reduction assay. Type of assay: functional, organism-based. The essentials:
as §1

The test system of assay [4] is Pseudomonas aeruginosa. The assay is described as follows: Antibacterial activity against Pseudomonas aeruginosa at 1 mM by almar blue dye reduction assay. Format: functional, organism-based. The essentials: as §1
The subject of assay [5] is Cryptococcus neoformans. Description: Antifungal activity against Cryptococcus neoformans at by almar blue dye reduction assay. Format: functional. The method, boiled down:
(§2)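 Compounds advanced from the 1 mM screen were tested over a dilution series, with a top concentration of 1 mM, using Alamar Blue dye reduction. MIC is the lowest concentration with no dye reduction. Where inhibition was partial with some growth at the top concentration, the value is reported as '>'.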

In assay [6] the test system is Bacillus cereus. The assay is described as follows: Antibacterial activity against Bacillus cereus by almar blue dye reduction assay. Type of assay: functional. The method, boiled down: as §2
The subject of assay [7] is Bacillus subtilis. Description: Antibacterial activity against Bacillus subtilis at 1 mM by almar blue dye reduction assay. Type of assay: functional, organism-based. The method, boiled down:
as §1

For assay [8], the system named is Escherichia coli. Description: Antibacterial activity against Escherichia coli at 1 mM by almar blue dye reduction assay. Type of assay: functional, organism-based. The essentials: as §1
The test system of assay [9] is Saccharomyces cerevisiae. The assay is described as follows: Antifungal activity against Saccharomyces cerevisiae by almar blue dye reduction assay. Format: functional. The essentials:
as §2

Assay [10] relates to Candida albicans. The assay is described as follows: Antifungal activity against Candida albicans by almar blue dye reduction assay. Type of assay: functional. The essentials:
as §2

For assay [11], the system named is Bacillus subtilis. The assay is described as follows: Antibacterial activity against Bacillus subtilis by almar blue dye reduction assay. Type of assay: functional. The essentials: as §2
Assay [12] relates to Cryptococcus neoformans. The assay is described as follows: Antifungal activity against Cryptococcus neoformans at 1 mM by almar blue dye reduction assay. Type of assay: functional, organism-based. The method, boiled down: as §1
Assay [13] has as its system Bacillus anthracis. Description: Antibacterial activity against Bacillus anthracis at 1mM by almar blue dye reduction assay. Type of assay: functional, organism-based.
In assay [14] the test system is Saccharomyces cerevisiae. The assay is described as follows: Antifungal activity against Saccharomyces cerevisiae at 1 mM by almar blue dye reduction assay. Type of assay: functional, organism-based. The essentials:
as §1

In assay [15] the test system is Bacillus cereus. Description: Antibacterial activity against Bacillus cereus at 1 mM by almar blue dye reduction assay. Type of assay: functional, organism-based. The essentials: as §1
Assay [16] relates to Staphylococcus aureus. The assay is described as follows: Antibacterial activity against Staphylococcus aureus by almar blue dye reduction assay. Type of assay: functional. The essentials: as §2
Assay [17] concerns Escherichia coli. The assay is described as follows: Antibacterial activity against Escherichia coli by almar blue dye reduction assay. Type of assay: functional. The essentials: as §2
The test system of assay [18] is Pseudomonas aeruginosa. Description: Antimicrobial activity against Pseudomonas aeruginosa by almar blue dye reduction assay. Type of assay: functional. The method, boiled down: as §2

For orientation: MIC means the lowest concentration found to suppress growth. In the case of `CCCCCC#Cc1cn([C@H](C)C[C@@H]2CC[C@H]([C@@H](C)C(=O)N(C)Cc3ccccc3)O2)nn1`, the outcome with Candida albicans [1], in the assay on Staphylococcus aureus [3], with Pseudomonas aeruginosa [4], in the assay with Bacillus subtilis [7] and in the assay with Escherichia coli [8] was inactive. In addition, the MIC against Bacillus anthracis [2] stood at 430 µg/mL (≈ 954 µM); in the assay with Cryptococcus neoformans [5], 430 µg/mL (≈ 954 µM); in the assay on Bacillus cereus [6], 640 µg/mL (≈ 1420 µM); against Saccharomyces cerevisiae [9], 430 µg/mL (≈ 954 µM).

For `C[C@H](C[C@@H]1CC[C@H]([C@@H](C)C(=O)N2CCN(CC3CCCO3)CC2)O1)n1cc(C#CCOc2cccc(-c3ccccc3)c2)nn1` (some centres not stated), the MIC in the assay with Bacillus anthracis [2] is above 590 µg/mL; against Candida albicans [10], 590 µg/mL (≈ 964 µM); in the assay with Bacillus subtilis [11] it was 880 µg/mL (≈ 1440 µM); with Cryptococcus neoformans [5], 290 µg/mL (≈ 474 µM); against Bacillus cereus [6] it was 150 µg/mL (≈ 245 µM); in the assay on Saccharomyces cerevisiae [9], 290 µg/mL (≈ 474 µM). Also, the result in the assay on Staphylococcus aureus [3], with Pseudomonas aeruginosa [4] and in the assay with Escherichia coli [8] was inactive.

`Cc1cccc(NC(=O)OCC#Cc2cn([C@H](C)CC3CCC([C@@H](C)C(=O)N4CCN(CC5CCCO5)CC4)O3)nn2)c1` (single isomer, unassigned): the result with Candida albicans [1], with Cryptococcus neoformans [12], in the assay with Staphylococcus aureus [3], in the assay with Bacillus anthracis [13], in the assay on Pseudomonas aeruginosa [4] and in the assay with Saccharomyces cerevisiae [14] was inactive. Also, the outcome with Bacillus subtilis [7] and in the assay on Escherichia coli [8] was inactive. Also, in the assay on Bacillus cereus [6], inhibition of growth (MIC) required 570 µg/mL (≈ 962 µM).

With `CCN(CC)C(=O)[C@H](C)C1CCC(C[C@@H](C)n2cc(C#CCNC(=O)Nc3cccc(C)c3)nn2)O1` (single isomer, unassigned), the result in the assay on Candida albicans [1], in the assay on Cryptococcus neoformans [12], in the assay with Staphylococcus aureus [3], in the assay with Bacillus anthracis [13], with Pseudomonas aeruginosa [4] and in the assay with Saccharomyces cerevisiae [14] was inactive. In addition, the outcome in the assay with Bacillus cereus [15] and with Escherichia coli [8] was inactive. The MIC in the assay on Bacillus subtilis [11] worked out at 700 µg/mL (≈ 1420 µM).

Turning to `C[C@H](C[C@@H]1CC[C@H]([C@@H](C)C(=O)N2CCN(CC3CCCO3)CC2)O1)n1cc(C#Cc2cccc3ccccc23)nn1` (some centres not stated), the outcome in the assay on Candida albicans [1], with Cryptococcus neoformans [12], in the assay on Staphylococcus aureus [3], in the assay with Bacillus anthracis [13], with Pseudomonas aeruginosa [4] and in the assay with Saccharomyces cerevisiae [14] was inactive. Besides, the result with Bacillus cereus [15], in the assay on Bacillus subtilis [7] and in the assay on Escherichia coli [8] was inactive. Besides, the MIC is 263 µg/mL (≈ 473 µM) against Bacillus anthracis [2], 790 µg/mL (≈ 1420 µM) against Bacillus subtilis [11] and 260 µg/mL (≈ 468 µM) against Bacillus cereus [6].

On to `CCN(CC)C(=O)[C@H](C)[C@H]1CC[C@@H](C[C@@H](C)n2cc(C#CCOc3cccc(OC)c3OC)nn2)O1`, for which the result with Candida albicans [1], in the assay with Staphylococcus aureus [3], with Bacillus anthracis [13], in the assay on Pseudomonas aeruginosa [4], in the assay on Saccharomyces cerevisiae [14] and in the assay with Bacillus cereus [15] was inactive. Besides, the result with Bacillus subtilis [7] and in the assay on Escherichia coli [8] was inactive. In addition, the MIC in the assay with Cryptococcus neoformans [5] worked out at 480 µg/mL (≈ 963 µM).

In the case of `C[C@H](C[C@@H]1CC[C@H]([C@@H](C)C(=O)N(C)Cc2ccccc2)O1)n1cc(C#CCC2CCCC2)nn1`, the outcome with Candida albicans [1], in the assay on Staphylococcus aureus [3], in the assay on Pseudomonas aeruginosa [4], in the assay with Bacillus subtilis [7] and in the assay with Escherichia coli [8] was inactive. Further, the MIC was found to be 440 µg/mL (≈ 951 µM) against Bacillus anthracis [2], 219 µg/mL (≈ 473 µM) against Cryptococcus neoformans [5], 440 µg/mL (≈ 951 µM) in the assay on Bacillus cereus [6] and 220 µg/mL (≈ 476 µM) against Saccharomyces cerevisiae [9].

For the compound `CCOC(=O)C#Cc1cn([C@H](C)CC2CCC([C@@H](C)C(=O)N3CCN(CC4CCCO4)CC3)O2)nn1` (single isomer, unassigned), the MIC against Staphylococcus aureus [16] was 120 µg/mL (≈ 239 µM); in the assay on Escherichia coli [17], 120 µg/mL (≈ 239 µM); in the assay on Bacillus anthracis [2], above 480 µg/mL; against Pseudomonas aeruginosa [18], 480 µg/mL (≈ 957 µM); against Candida albicans [10], 240 µg/mL (≈ 478 µM); with Bacillus subtilis [11] it was 240 µg/mL (≈ 478 µM). Besides, the MIC worked out at 480 µg/mL (≈ 957 µM) in the assay on Cryptococcus neoformans [5], 240 µg/mL (≈ 478 µM) in the assay with Bacillus cereus [6] and 240 µg/mL (≈ 478 µM) in the assay with Saccharomyces cerevisiae [9].

In the case of `C[C@H](C[C@@H]1CC[C@H]([C@@H](C)C(=O)N(C)Cc2ccccc2)O1)n1cc(C#CCN(C)CCc2ccccc2)nn1`, the result with Candida albicans [1], in the assay with Pseudomonas aeruginosa [4], in the assay with Saccharomyces cerevisiae [14] and with Escherichia coli [8] was inactive. In addition, the MIC in the assay on Staphylococcus aureus [16] turned out to be 500 µg/mL (≈ 947 µM); in the assay on Bacillus anthracis [2], 250 µg/mL (≈ 474 µM); against Bacillus subtilis [11], 250 µg/mL (≈ 474 µM); in the assay on Cryptococcus neoformans [5], 500 µg/mL (≈ 947 µM); in the assay on Bacillus cereus [6], 250 µg/mL (≈ 474 µM).

As to `C[C@H](C[C@@H]1CC[C@H]([C@@H](C)C(=O)N2CCN(CC3CCCO3)CC2)O1)n1cc(C#Cc2ccc(C(F)(F)F)cc2)nn1` (some centres not stated), the outcome in the assay on Candida albicans [1], in the assay on Cryptococcus neoformans [12], with Staphylococcus aureus [3], in the assay on Bacillus anthracis [13], in the assay with Pseudomonas aeruginosa [4] and with Saccharomyces cerevisiae [14] was inactive. Besides, the outcome with Bacillus cereus [15] and in the assay on Escherichia coli [8] was inactive. This compound also registered an MIC with Bacillus subtilis [11] of 820 µg/mL (≈ 1430 µM).

Take `C[C@H](C[C@@H]1CC[C@H]([C@@H](C)C(=O)N2CCN(CC3CCCO3)CC2)O1)n1cc(C#Cc2ccc(-c3ccccc3)cc2)nn1` (some centres not stated): the result in the assay on Candida albicans [1], in the assay with Cryptococcus neoformans [12], in the assay with Staphylococcus aureus [3], with Bacillus anthracis [13], in the assay with Pseudomonas aeruginosa [4] and with Saccharomyces cerevisiae [14] was inactive. Also, the outcome in the assay with Bacillus cereus [15] and with Escherichia coli [8] was inactive. The same compound came in with an MIC in the assay with Bacillus subtilis [11] of 560 µg/mL (≈ 963 µM).

Regarding `C[C@H](C[C@@H]1CC[C@H]([C@@H](C)C(=O)N(C)Cc2ccccc2)O1)n1cc(C#Cc2ccccn2)nn1`, the result with Candida albicans [1], in the assay with Cryptococcus neoformans [12], with Staphylococcus aureus [3], in the assay on Pseudomonas aeruginosa [4], with Saccharomyces cerevisiae [14] and with Bacillus cereus [15] was inactive. The outcome in the assay with Bacillus subtilis [7] and in the assay with Escherichia coli [8] was inactive. Also, the MIC with Bacillus anthracis [2] was above 430 µg/mL.

With `CCCCN(CC#Cc1cn([C@H](C)C[C@@H]2CC[C@H]([C@@H](C)C(=O)N(C)Cc3ccccc3)O2)nn1)CCCC`, the outcome with Candida albicans [1], with Pseudomonas aeruginosa [4], in the assay on Saccharomyces cerevisiae [14] and with Escherichia coli [8] was inactive. The MIC amounted to 500 µg/mL (≈ 958 µM) against Staphylococcus aureus [16]; 500 µg/mL (≈ 958 µM) against Bacillus anthracis [2]; 250 µg/mL (≈ 479 µM) against Bacillus subtilis [11]; 250 µg/mL (≈ 479 µM) against Cryptococcus neoformans [5]; 250 µg/mL (≈ 479 µM) in the assay with Bacillus cereus [6].

On to `CCCCN(CC#Cc1cn([C@H](C)C[C@@H]2CC[C@H]([C@@H](C)C(=O)N3CCN(CC4CCCO4)CC3)O2)nn1)CCCC` (some centres not stated), for which the result in the assay on Candida albicans [1], with Cryptococcus neoformans [12], in the assay on Staphylococcus aureus [3], in the assay with Bacillus anthracis [13], in the assay on Pseudomonas aeruginosa [4] and in the assay with Saccharomyces cerevisiae [14] was inactive. The result with Bacillus cereus [15] and with Escherichia coli [8] was inactive. In the assay with Bacillus subtilis [11], this compound came in with a minimal inhibitory concentration (MIC) of 820 µg/mL (≈ 1440 µM).

In the case of `C[C@H](C[C@@H]1CC[C@H]([C@@H](C)C(=O)N2CCN(CC3CCCO3)CC2)O1)n1cc(C#CCOc2ccccc2)nn1` (some centres not stated), the result in the assay on Candida albicans [1], with Cryptococcus neoformans [12], in the assay on Staphylococcus aureus [3], in the assay on Bacillus anthracis [13], with Pseudomonas aeruginosa [4] and with Saccharomyces cerevisiae [14] was inactive. Besides, the outcome with Bacillus cereus [15], with Bacillus subtilis [7] and in the assay on Escherichia coli [8] was inactive.

Turning to `CCCNC(=O)NCC#Cc1cn([C@H](C)CC2CCC([C@@H](C)C(=O)N3CCN(CC4CCCO4)CC3)O2)nn1` (single isomer, unassigned), the result in the assay with Candida albicans [1], in the assay on Cryptococcus neoformans [12], in the assay with Staphylococcus aureus [3], with Bacillus anthracis [13], in the assay on Pseudomonas aeruginosa [4] and in the assay with Saccharomyces cerevisiae [14] was inactive. For the same compound, the outcome with Bacillus cereus [15], in the assay with Bacillus subtilis [7] and in the assay on Escherichia coli [8] was inactive.
